pIC50: −log10 of the molar value.

Among the data in ChEMBL document CHEMBL3259584, “Antiproliferative novel isoxazoles: modeling, virtual screening, synthesis, and bioactivity evaluation” (Eur J Med Chem, 2014) are IC50 values, retold here.

One assay has as its system MCF7. Kind of assay: Antiproliferative activity against human MCF7 cells after 5 days by coulter counter analysis. The settings on record: MCF7, 120 h. The class given is functional, cell-based. Put shortly:
(§1)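 Mouse brain endothelial cells (MBEC), HeLa and MCF-7 were maintained in DMEM with 10 mM Hepes and 10% FBS. Cells were seeded at 10,000 cells per cm2. After 16 h the medium was replaced with fresh medium containing 5-fold serial dilutions of compound. On day 5 cells were trypsinized and counted electronically. IC50 was taken as the concentration halving cell number relative to untreated control counts.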

Assay [1] is described as follows: Antiproliferative activity against human HMEC1 cells after 5 days by coulter counter analysis. It is filed as cell-based. The conditions noted are these: HMEC-1, 120 h. Put shortly: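 HMEC-1 human microvascular endothelial cells were grown in EGM-2 MV endothelial medium and plated at 10,000 cells per cm2. After 16 h they received fresh medium with 5-fold dilutions of compound. On day 5 cells were trypsinized and counted with a Coulter counter. IC50 was the concentration reducing cell count by 50% relative to control cultures.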

The nature of assay [2]: Antiproliferative activity against MBEC after 5 days by coulter counter analysis. Set-up: species or system Mus musculus. The gist of the method:
as §1

Another assay concerns HeLa. Kind of assay: Antiproliferative activity against human HeLa cells after 5 days by coulter counter analysis. It is filed as functional, cell-based. The conditions noted are these: 120 h. The gist of the method: as §1

As to `COc1ccc(-c2cc(-c3ccc(OC)cc3)on2)cc1`, the pIC50 (with MCF7; in assay [1]; in assay [2]; in the assay with HeLa) was less than 4.00 each time.
`COc1ccc2c(c1)CCc1c(-c3ccc(F)cc3)noc1-2`: the pIC50 in the assay with MCF7 was less than 4.00; in assay [1], less than 4.00; in assay [2], less than 4.00; in the assay with HeLa, 4.47.
For `COc1ccc2c(c1)CCc1c(-c3ccc(SC(F)(F)F)cc3)noc1-2`, the pIC50 (in the assay with MCF7; in assay [1]; in assay [2]; with HeLa) was less than 4.00 in each case.
On to `COc1ccc2c(c1)CCc1c(-c3ccc(OC)c(OC)c3)noc1-2`, for which the pIC50 (in the assay on MCF7; in assay [1]; in assay [2]; in the assay with HeLa) was less than 4.00 throughout.
Turning to `Cc1c(-c2ccc(O)cc2)noc1-c1ccc(O)cc1`, the pIC50 in the assay on MCF7 is 4.32; in assay [1], 4.33; in assay [2] it was 4.72; in the assay on HeLa, 4.82.
On to `Oc1ccc(-c2noc3c2CCc2cc(O)ccc2-3)cc1`, for which the pIC50 in the assay with MCF7 is 5.51; in assay [1], 5.17; in assay [2], 5.34; in the assay on HeLa, 5.48.
`O=[N+]([O-])c1ccc(-c2cc(-c3ccc(O)cc3)no2)cc1`: the pIC50 in the assay with MCF7 is 4.28; in assay [1] it was 4.57; in assay [2], 4.38; in the assay on HeLa it was 4.24.
On the same counts, the results for `COc1ccc(-c2cc(-c3ccc([N+](=O)[O-])cc3)on2)cc1` are less than 4.00, less than 4.00, less than 4.00 and less than 4.00.
For `CCc1c(-c2ccc(OC)cc2)noc1-c1ccc(OC)cc1`, the pIC50 (in the assay with MCF7; in assay [1]; in assay [2]; in the assay with HeLa) was less than 4.00 each time.
For `Oc1ccc2c(c1)CCc1c(-c3ccc(O)c(O)c3)noc1-2`, the pIC50 is 6.14 in the assay with MCF7, 6.38 in assay [1], 6.02 in assay [2] and 6.01 in the assay on HeLa.
As to `Oc1ccc(-c2noc3c2CCc2cc(O)c(O)cc2-3)cc1`, the negative-log IC50 (pIC50) in the assay with MCF7 is 5.68; in assay [1], 5.13; in assay [2], 5.17; in the assay with HeLa, 5.00.
Regarding `COc1ccc(-c2noc3c2CCc2cc(OC)ccc2-3)cc1`, the pIC50 (with MCF7; in assay [1]; in assay [2]; with HeLa) was less than 4.00 in each case.
In the case of `Oc1ccc2c(c1)CCc1c(-c3ccc(F)cc3)noc1-2`, the pIC50 was less than 4.00 in the assay with MCF7, 4.34 in assay [1], 4.42 in assay [2] and less than 4.00 with HeLa.
For the compound `COc1ccc(-c2noc3c2CCc2cc(OC)c(OC)cc2-3)cc1OC`, the pIC50 with MCF7 is 6.44; in assay [1] it was 6.25; in assay [2], 5.96; in the assay on HeLa, 6.23.
Consider `CCc1c(-c2ccc(O)cc2)noc1-c1ccc(O)cc1`, for which the pIC50 in the assay on MCF7 is 5.01; in assay [1], 5.01; in assay [2] it was 4.89; in the assay with HeLa, 4.80.
Consider `Oc1ccc2c(c1)CCc1c(-c3ccc(SC(F)(F)F)cc3)noc1-2`, for which the pIC50 in the assay with MCF7 was 4.09; in assay [1], 4.19; in assay [2], 4.17; in the assay on HeLa, 4.26.
As to `Oc1ccc(-c2cc(-c3ccc(O)cc3)on2)cc1`, the pIC50 in the assay with MCF7 was 5.28; in assay [1] it was 5.20; in assay [2], 5.60; with HeLa, 5.22.
Take `COc1ccc(-c2noc3c2CCc2cc(OC)c(OC)cc2-3)cc1`: the pIC50 (in the assay on MCF7; in assay [1]; in assay [2]; in the assay on HeLa) was less than 4.00 each time.
Regarding `COc1ccc(-c2noc(-c3ccc(OC)cc3)c2C)cc1`, the pIC50 (in the assay with MCF7; in assay [1]; in assay [2]; in the assay on HeLa) was less than 4.00 each time.
As to `Oc1ccc(-c2noc3c2CCc2cc(O)c(O)cc2-3)cc1O`, the negative-log IC50 (pIC50) is 5.68 in the assay with MCF7, 5.38 in assay [1], 5.00 in assay [2] and 5.04 with HeLa.

In general, pIC50 refers to the negative decadic logarithm of the IC50, by convention in mol/L. Low values mean a large IC50, high ones a small IC50.
